According to ChEMBL document CHEMBL3259611, “Suppression of inflammatory responses by handelin, a guaianolide dimer from Chrysanthemum boreale, via downregulation of NF-κB signaling and pro-inflammatory cytokine production” (J Nat Prod, 2014):
Active and inactive are the calls of the source. No cut-off for these calls is given here.

Assays:
RAW264.7 [1] = experiment: Inhibition of LPS-induced NFkappaB transcriptional activity in mouse RAW264.7 cells assessed as […] at 40 uM after 30 mins by Western blotting analysis relative to control; assay type: cell-based
Summary of the method: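 Macrophages were exposed to compound for 30 min before LPS stimulation, with proteins extracted 30 min later. Nuclear extracts were prepared in Tris/KCl/NP-40 lysis buffer, then 420 mM NaCl buffer, and the cytosolic fraction was kept for IκB-α. Western blot on PVDF with ECL detection. Tests in triplicate; representative of three separate experiments.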

JNK1/JNK2 (Mus musculus) = JNK1/JNK2 (Mus musculus) (UniProt Q91Y86+Q9WTU6); experiment: Inhibition LPS-induced JNK1/2 phosphorylation at Thr183/[…] in mouse RAW264.7 cells at 40 uM administered 30 mins prior to LPS challenge measured after 30 mins by Western blotting analysis; assay type: cell-based
Sequence of JNK1/JNK2 (Mus musculus) (Q91Y86 whole entry, looked up): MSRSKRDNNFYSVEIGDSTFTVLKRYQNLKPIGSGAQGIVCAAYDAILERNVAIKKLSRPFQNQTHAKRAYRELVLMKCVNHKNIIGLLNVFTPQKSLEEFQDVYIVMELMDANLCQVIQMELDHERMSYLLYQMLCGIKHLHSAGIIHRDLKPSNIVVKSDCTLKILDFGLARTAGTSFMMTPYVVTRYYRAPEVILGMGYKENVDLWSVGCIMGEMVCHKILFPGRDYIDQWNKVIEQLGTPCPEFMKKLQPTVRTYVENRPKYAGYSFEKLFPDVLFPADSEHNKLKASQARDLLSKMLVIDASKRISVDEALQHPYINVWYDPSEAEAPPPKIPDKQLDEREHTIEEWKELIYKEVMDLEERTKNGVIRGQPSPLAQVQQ
Sequence of JNK1/JNK2 (Mus musculus) (Q9WTU6 whole entry, looked up): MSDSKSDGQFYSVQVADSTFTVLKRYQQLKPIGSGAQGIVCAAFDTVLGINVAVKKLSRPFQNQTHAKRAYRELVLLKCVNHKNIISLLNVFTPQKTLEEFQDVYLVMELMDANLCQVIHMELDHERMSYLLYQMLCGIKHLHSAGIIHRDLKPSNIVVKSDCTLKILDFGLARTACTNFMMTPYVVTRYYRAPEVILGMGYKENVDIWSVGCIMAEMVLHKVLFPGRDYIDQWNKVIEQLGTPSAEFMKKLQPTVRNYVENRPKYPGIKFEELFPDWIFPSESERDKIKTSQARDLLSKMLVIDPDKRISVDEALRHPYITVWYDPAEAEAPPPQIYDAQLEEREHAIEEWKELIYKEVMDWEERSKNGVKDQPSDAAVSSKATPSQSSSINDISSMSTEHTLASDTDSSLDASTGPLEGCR
Summary of the method: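 RAW 264.7 cells pretreated with compound for 30 min, then stimulated with LPS for an additional 30 min. Lysates resolved by 6−15% SDS-PAGE and blotted to PVDF. Primary antibodies were applied overnight at 4 °C and secondary antibodies for 2 h at room temperature. Detection by ECL. Tests in triplicate; blots representative of three separate experiments.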

Mus musculus [2] = experiment: Antiinflammatory activity in ICR mouse ear edema model assessed as inhibition of TPA-induced IL-1beta protein expression in ear tissue at 10 to 20 mg/kg, po administered 30 mins prior to TPA challenge measured after 4 hrs by Western blotting analysis relative to vehicle-treated control; assay type: functional, organism-based
Summary of the method: (§1)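 ICR mice (male, 18−20 g, 5 weeks old) dosed orally 30 min before TPA (1.0 μg in 20 μL acetone) was applied to inner and outer surfaces of the right ear. Killed by cervical dislocation after 4 h. Edema taken as the weight of a 5 mm punch biopsy of the right ear over the left. Ear homogenates were Western blotted for iNOS, COX-2 and IL-1β.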

RAW264.7 [3] = experiment: Antiinflammatory activity in mouse RAW264.7 cells assessed as inhibition LPS-induced IL-1beta protein expression at 40 uM after 4 hrs by Western blotting analysis; assay type: functional
Summary of the method: (§2)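 RAW 264.7 cells stimulated with LPS (1 μg/mL) with or without compound for 4 h. Lysates were resolved by 6−15% SDS-PAGE and blotted to PVDF. Blocked in 5% milk/PBST, primary antibody overnight at 4 °C, secondary antibody 2 h, detected by ECL. Triplicate, representative of three experiments.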

RAW264.7 [4] = experiment: Antiinflammatory activity in mouse RAW264.7 cells assessed as inhibition of LPS-induced COX2 mRNA expression at 20 uM after 5 hrs by RT-PCR analysis relative to control; assay type: functional
Summary of the method: (§3)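 RAW 264.7 cells exposed to 1 μg/mL LPS with or without compound for 5 h. Total RNA was analysed by RT-PCR: 25−30 cycles with annealing at 55 °C. Products were separated on 2% agarose gel with SYBR-Safe staining. Experiments in triplicate.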

RAW264.7 [5] = experiment: Antiinflammatory activity in mouse RAW264.7 cells assessed as inhibition of LPS-induced COX2 mRNA expression at 10 uM after 5 hrs by RT-PCR analysis relative to control; assay type: functional; summary of the method: as §3
Mus musculus [6] = experiment: Antiinflammatory activity in ICR mouse ear edema model assessed as inhibition of TPA-induced COX2 protein expression in ear tissue at 10 to 20 mg/kg, po administered 30 mins prior to TPA challenge measured after 4 hrs by Western blotting analysis relative to vehicle-treated control; assay type: functional, organism-based; summary of the method: as §1
RAW264.7 [7] = experiment: Antiinflammatory activity in mouse RAW264.7 cells assessed as inhibition of LPS-induced iNOS mRNA expression at 20 uM after 5 hrs by RT-PCR analysis relative to control; assay type: functional; summary of the method: as §3
[8] = Cytotoxicity against mouse RAW264.7 cells assessed as cell viability at 40 uM after 4 hrs by MTT assay relative to control; assay type: cell-based; details: read-out: Activity
Summary of the method: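 RAW 264.7 cells plated at 3 × 10^5 cells/mL in phenol red-free 10% FBS–DMEM, incubated 24 h, then treated with compound plus 1 μg/mL LPS for 20 h. After the Griess step, MTT was added (final 500 μg/mL) for 4 h at 37 °C. Formazan dissolved in DMSO, A570 read; survival taken relative to control; triplicate.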

[9] = target: T1, Nuclear factor NF-kappa-B p105 subunit (Mus musculus) (UniProt P25799); experiment: Inhibition of LPS-induced NF-kappaB p50 binding to DNA in mouse RAW264.7 cells at 10 to 40 uM after 1.5 hrs by spectrophotometry in presence of wild type oligonucleotide; assay type: cell-based
T1 sequence (whole entry): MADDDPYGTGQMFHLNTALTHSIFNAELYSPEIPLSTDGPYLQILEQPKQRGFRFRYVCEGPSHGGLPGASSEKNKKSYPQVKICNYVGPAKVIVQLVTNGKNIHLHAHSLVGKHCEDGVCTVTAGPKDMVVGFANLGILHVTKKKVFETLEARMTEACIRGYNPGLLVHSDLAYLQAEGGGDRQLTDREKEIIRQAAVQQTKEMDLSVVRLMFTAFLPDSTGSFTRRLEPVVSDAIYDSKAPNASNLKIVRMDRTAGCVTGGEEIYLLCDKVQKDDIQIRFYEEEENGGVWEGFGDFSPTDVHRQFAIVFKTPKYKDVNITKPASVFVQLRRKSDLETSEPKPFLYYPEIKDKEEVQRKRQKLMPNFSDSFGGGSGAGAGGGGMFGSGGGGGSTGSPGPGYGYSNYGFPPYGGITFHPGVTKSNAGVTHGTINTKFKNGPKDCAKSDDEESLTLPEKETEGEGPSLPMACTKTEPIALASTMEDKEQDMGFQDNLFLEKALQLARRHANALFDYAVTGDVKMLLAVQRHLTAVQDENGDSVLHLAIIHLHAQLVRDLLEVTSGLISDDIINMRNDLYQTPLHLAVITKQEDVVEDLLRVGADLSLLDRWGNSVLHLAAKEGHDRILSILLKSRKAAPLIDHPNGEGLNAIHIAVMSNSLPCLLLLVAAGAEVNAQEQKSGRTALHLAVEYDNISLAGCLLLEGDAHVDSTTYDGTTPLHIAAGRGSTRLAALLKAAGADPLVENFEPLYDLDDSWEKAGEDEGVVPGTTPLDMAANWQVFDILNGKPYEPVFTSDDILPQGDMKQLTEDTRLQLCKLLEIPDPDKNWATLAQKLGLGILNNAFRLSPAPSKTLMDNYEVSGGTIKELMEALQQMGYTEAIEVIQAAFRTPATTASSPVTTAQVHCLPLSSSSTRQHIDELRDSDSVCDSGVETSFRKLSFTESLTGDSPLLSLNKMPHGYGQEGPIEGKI

RAW264.7 [10] = experiment: Antiinflammatory activity in mouse RAW264.7 cells assessed as inhibition LPS-induced IL-1beta protein expression at 10 uM after 4 hrs by Western blotting analysis; assay type: functional; summary of the method: as §2

C=C1C(=O)O[C@@H]2[C@@H]3[C@@]4(C=C[C@@]3(C)[C@]3(C4)C(=O)O[C@@H]4[C@H]5C(C)=CC[C@H]5[C@](C)(O)C[C@H](OC(C)=O)[C@H]43)[C@](C)(O)CC[C@@H]12
fold change (FC) (RAW264.7 [1]): 1.83 | fold change (FC) (JNK1/JNK2 (Mus musculus)): 0.24 | inhibition (Mus musculus [2]): Active | fold change (FC) (RAW264.7 [3]): 0.65 | fold change (FC) (RAW264.7 [4]): 0.58 | fold change (FC) (RAW264.7 [5]): 0.63 | inhibition (Mus musculus [6]): Active | fold change (FC) (RAW264.7 [7]): 0.67 | viability at 4 h, 40 µM [8]: 83% | inhibition [9]: inactive | fold change (FC) (RAW264.7 [10]): 0.73
